Reference: ChEMBL document CHEMBL3580615, “Isolation and Characterization of Dammarane-Type Saponins from Gynostemma pentaphyllum and Their Inhibitory Effects on IL-6-Induced STAT3 Activation” (J Nat Prod, 2015)

Experiment: Cytotoxicity against human Hep3B cells after 48 hrs by MTT assay
Type: cell-based
Conditions: hep 3b2, 48 h
In short: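 Hep3B cells plated and grown 24 h in 96-well plates, then switched to serum-free medium. Samples added at indicated concentrations for 48 h. Viability read by MTT assay.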

SMILES | Activity
CC(C)/C=C/C[C@](C)(O[C@@H]1O[C@H](CO[C@@H]2O[C@@H](C)[C@H](O)[C@@H](O)[C@H]2O)[C@@H](O)[C@H](O)[C@H]1O)[C@H]1CC[C@]2(C)[C@@H]1[C@H](O)C[C@@H]1[C@@]3(C)C[C@@H](O)[C@H](O[C@@H]4O[C@H](CO)[C@@H](O)[C@H](O)[C@H]4O[C@@H]4O[C@H](CO)[C@@H](O)[C@H](O)[C@H]4O)C(C)(C)[C@@H]3CC[C@]12C | Non-toxic
C[C@@H]1O[C@@H](OC[C@H]2O[C@@H](O[C@@](C)(C/C=C/C(C)(C)O)[C@H]3CC[C@]4(C)[C@@H]3[C@H](O)C[C@@H]3[C@@]5(C)C[C@@H](O)[C@H](O[C@@H]6O[C@H](CO)[C@@H](O)[C@H](O)[C@H]6O)C(C)(C)[C@@H]5CC[C@]34C)[C@H](O)[C@@H](O)[C@@H]2O)[C@H](O)[C@H](O)[C@H]1O | Non-toxic
CC(C)(/C=C/C[C@](C)(O[C@@H]1O[C@H](CO)[C@@H](O)[C@H](O)[C@H]1O)[C@H]1CC[C@]2(C)[C@@H]1[C@H](O)C[C@@H]1[C@@]3(C)C[C@@H](O)[C@H](O[C@@H]4O[C@H](CO)[C@@H](O)[C@H](O)[C@H]4O[C@@H]4O[C@H](CO)[C@@H](O)[C@H](O)[C@H]4O)C(C)(C)[C@@H]3CC[C@]12C)OO | Non-toxic
C[C@@H]1O[C@@H](OC[C@H]2O[C@@H](O[C@@](C)(C/C=C/C(C)(C)OO)[C@H]3CC[C@]4(C)[C@@H]3[C@H](O)C[C@@H]3[C@@]5(C)C[C@@H](O)[C@H](O[C@@H]6O[C@H](CO)[C@@H](O)[C@H](O)[C@H]6O[C@@H]6O[C@H](CO)[C@@H](O)[C@H](O)[C@H]6O)C(C)(C)[C@@H]5CC[C@]34C)[C@H](O)[C@@H](O)[C@@H]2O)[C@H](O)[C@H](O)[C@H]1O | Non-toxic
CC(C)(/C=C/C[C@](C)(O[C@@H]1O[C@H](CO[C@@H]2O[C@H](CO)[C@@H](O)[C@H](O)[C@H]2O)[C@@H](O)[C@H](O)[C@H]1O)[C@H]1CC[C@]2(C)[C@@H]1[C@H](O)C[C@@H]1[C@@]3(C)C[C@@H](O)[C@H](O)C(C)(C)[C@@H]3CC[C@]12C)OO | Non-toxic
C=C(C)C(=O)CC[C@](C)(O[C@@H]1O[C@H](CO[C@@H]2O[C@@H](C)[C@H](O)[C@@H](O)[C@H]2O)[C@@H](O)[C@H](O)[C@H]1O)[C@H]1CC[C@]2(C)[C@@H]1[C@H](O)C[C@@H]1[C@@]3(C)C[C@@H](O)[C@H](O[C@@H]4O[C@H](CO)[C@@H](O)[C@H](O)[C@H]4O[C@@H]4O[C@H](CO)[C@@H](O)[C@H](O)[C@H]4O)C(C)(C)[C@@H]3CC[C@]12C | Non-toxic
C=C(C)C(=O)CC[C@](C)(O[C@@H]1O[C@H](CO[C@@H]2O[C@H](CO)[C@@H](O)[C@H](O)[C@H]2O)[C@@H](O)[C@H](O)[C@H]1O)[C@H]1CC[C@]2(C)[C@@H]1[C@H](O)C[C@@H]1[C@@]3(C)C[C@@H](O)[C@H](O)C(C)(C)[C@@H]3CC[C@]12C | Non-toxic
CC(C)/C=C/C[C@](C)(O[C@@H]1O[C@H](CO[C@@H]2O[C@@H](C)[C@H](O)[C@@H](O)[C@H]2O)[C@@H](O)[C@H](O)[C@H]1O)[C@H]1CC[C@]2(C)[C@@H]1[C@H](O)C[C@@H]1[C@@]3(C)C[C@@H](O)[C@H](O[C@@H]4O[C@H](CO)[C@@H](O)[C@H](O)[C@H]4O)C(C)(C)[C@@H]3CC[C@]12C | Non-toxic
C=C(C)C(=O)CC[C@](C)(O[C@@H]1O[C@H](CO[C@@H]2O[C@@H](C)[C@H](O)[C@@H](O)[C@H]2O)[C@@H](O)[C@H](O)[C@H]1O)[C@H]1CC[C@]2(C)[C@@H]1[C@H](O)C[C@@H]1[C@@]3(C)C[C@@H](O)[C@H](O)C(C)(C)[C@@H]3CC[C@]12C | Non-toxic
CC(C)/C=C/C[C@](C)(O[C@@H]1O[C@H](CO[C@@H]2O[C@@H](C)[C@H](O)[C@@H](O)[C@H]2O)[C@@H](O)[C@H](O)[C@H]1O)[C@H]1CC[C@]2(C)[C@@H]1[C@H](O)C[C@@H]1[C@@]3(C)CC[C@H](O[C@@H]4O[C@H](CO)[C@@H](O)[C@H](O)[C@H]4O[C@@H]4O[C@H](CO)[C@@H](O)[C@H](O)[C@H]4O)C(C)(C)[C@@H]3CC[C@]12C | Non-toxic
CC(C)/C=C/C[C@](C)(O[C@@H]1O[C@H](CO[C@@H]2O[C@@H](C)[C@H](O)[C@@H](O)[C@H]2O)[C@@H](O)[C@H](O)[C@H]1O)[C@H]1CC[C@]2(C)[C@@H]1[C@H](O)C[C@@H]1[C@@]3(C)C[C@@H](O)[C@H](O)C(C)(C)[C@@H]3CC[C@]12C | Non-toxic
